Data taken from ChEMBL document CHEMBL5316332 (J Med Chem, 2023).
Active and inactive are the calls of the source. No cut-off for these calls is given here.

Key:
[1] = Metabolic stability in human liver microsomes assessed as half life at 2 uM and mesured upto 60 mins in presence of NADPH by UHPLC-MS analysis; format: ADME, Microsome; conditions: for t1/2: microsomes, 1 h, 2 µM
[2] = biological target: T1, Bone morphogenetic protein receptor type-2 (Homo sapiens, UniProt Q13873); assay: (§1) Inhibition of recombinant C-terminal 6His-tagged human BMPR2 (188 to 517 residues) expressed in Escherichia coli Rosetta assessed as apparent inhibition constant using ATP as substrate incubated for 30 mins by Morrison plot analysis; conditions: read-out: Ki(app)
T1 sequence (Q13873 whole entry): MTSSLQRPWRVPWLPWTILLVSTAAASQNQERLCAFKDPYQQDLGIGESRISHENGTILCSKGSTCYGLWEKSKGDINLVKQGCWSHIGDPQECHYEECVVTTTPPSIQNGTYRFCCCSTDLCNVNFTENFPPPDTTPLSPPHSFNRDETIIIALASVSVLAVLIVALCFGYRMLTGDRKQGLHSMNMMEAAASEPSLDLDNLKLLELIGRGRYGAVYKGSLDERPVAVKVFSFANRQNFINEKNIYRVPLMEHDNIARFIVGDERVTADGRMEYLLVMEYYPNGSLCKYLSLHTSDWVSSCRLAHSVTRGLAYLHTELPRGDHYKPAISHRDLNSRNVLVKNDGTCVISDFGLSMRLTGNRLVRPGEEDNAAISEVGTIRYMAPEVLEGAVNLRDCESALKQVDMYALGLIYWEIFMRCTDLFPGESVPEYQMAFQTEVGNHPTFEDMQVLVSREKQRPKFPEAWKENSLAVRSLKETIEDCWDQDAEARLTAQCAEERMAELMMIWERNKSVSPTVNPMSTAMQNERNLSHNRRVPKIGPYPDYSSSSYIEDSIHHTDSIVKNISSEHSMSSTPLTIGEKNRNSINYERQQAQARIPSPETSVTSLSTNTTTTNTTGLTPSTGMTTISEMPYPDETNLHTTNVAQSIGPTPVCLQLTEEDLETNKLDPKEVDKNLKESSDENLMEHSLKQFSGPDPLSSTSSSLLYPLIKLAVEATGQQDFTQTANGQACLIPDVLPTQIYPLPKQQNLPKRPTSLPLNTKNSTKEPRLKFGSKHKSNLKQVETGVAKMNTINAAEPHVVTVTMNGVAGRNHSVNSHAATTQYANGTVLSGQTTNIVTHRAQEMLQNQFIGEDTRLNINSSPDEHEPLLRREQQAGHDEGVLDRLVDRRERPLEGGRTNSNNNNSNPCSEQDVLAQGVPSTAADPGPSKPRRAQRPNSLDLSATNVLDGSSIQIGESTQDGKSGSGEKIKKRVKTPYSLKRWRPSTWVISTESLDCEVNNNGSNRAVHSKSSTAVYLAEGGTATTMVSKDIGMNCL
In short: (§2)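 Purified His-tagged BMPR2 kinase domain with no peptide substrate (intrinsic ATPase). 10 μM ATP, 0.02% Tween-20, kinase buffer, 50 μL, enzyme level optimized for initial-velocity conditions. 30 min at 30 °C. Leftover ATP read by Kinase-Glo luminescence, with no-kinase controls. Kiapp from a modified Morrison equation fitted to normalized fractional activity, assuming no specific inhibition mode.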

[3] = Metabolic stability in human liver microsomes assessed as intrinsic clearance per mg of protein at 2 uM and mesured upto 60 mins in presence of NADPH by UHPLC-MS analysis; format: ADME, Microsome; conditions: for microsomal intrinsic clearance: microsomes, 1 h, 2 µM
[4] = Metabolic stability in mouse liver microsomes assessed as intrinsic clearance per mg of protein at 2 uM and mesured upto 60 mins in presence of NADPH by UHPLC-MS analysis; format: ADME, Microsome; conditions: for microsomal intrinsic clearance: microsomes, 1 h, 2 µM
[5] = Metabolic stability in mouse liver microsomes assessed as half life at 2 uM and mesured upto 60 mins in presence of NADPH by UHPLC-MS analysis; format: ADME, Microsome; conditions: for t1/2: microsomes, 1 h, 2 µM
HUVEC [6] = assay: Inhibition of BMP signalling pathway in BMP9-stimulated human HUVEC cells assessed as decrease in SMAD1 phosphorylation at 25 uM preincubated for 30 mins followed by BMP2 stimulation and measured after 15 mins by Western blot analysis; format: cell-based; conditions: time 45.0 min
In short: (§3)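 HUVECs, about 3 × 10^5 per well, starved overnight in Kaighn's F-12 with 0.5% FBS and 30 μg/mL endothelial cell growth supplement. Pretreated 30 min with inhibitor, then stimulated with 0.5 ng/mL BMP9. Lysed in M-PER with protease and phosphatase inhibitors. Western blot for pSMAD1/5, SMAD1 and SMAD5, quantified by densitometry.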

Activin receptor type-2A = Activin receptor type-2A (Homo sapiens, UniProt P27037); assay: Inhibition of ACVR2A (unknown origin) by LanthaScreen TR-FRET assay
In short: (§4)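 Outsourced SelectScreen profiling using a LanthaScreen TR-FRET binding format, in which a tight-binding tracer is displaced from the kinase.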

HEK293T [7] = assay: Inhibition of BMP signalling pathway in BMP2-stimulated human HEK293T cells assessed as decrease in SMAD5 phosphorylation at 25 uM preincubated for 30 mins followed by BMP2 stimulation and measured after 15 mins by Western blot analysis; format: cell-based; conditions: time 45.0 min
In short: (§5)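 HEK293T cells, 3 × 10^5 per well, starved overnight in DMEM with 2 mM glycine and 2% heat-inactivated FBS. Pretreated 30 min with inhibitor, then 5 ng/mL BMP2 for 15 min. Lysed in M-PER with protease inhibitors. Western blot for pSMAD1/5, SMAD1, SMAD5 and GAPDH, quantified by densitometry.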

HUVEC [8] = assay: Inhibition of BMP signalling pathway in BMP9-stimulated human HUVEC cells assessed as decrease in SMAD5 phosphorylation at 25 uM preincubated for 30 mins followed by BMP2 stimulation and measured after 15 mins by Western blot analysis; format: cell-based; conditions: time 45.0 min; in short: as §3
HEK293T [9] = assay: Inhibition of BMP signalling pathway in BMP2-stimulated human HEK293T cells assessed as decrease in SMAD1 phosphorylation at 25 uM preincubated for 30 mins followed by BMP2 stimulation and measured after 15 mins by Western blot analysis; format: cell-based; conditions: time 45.0 min; in short: as §5
[10] = Inhibition of BMP signalling pathway in BMP2-stimulated human HEK293T cells expressing BRE and luciferase reporter assessed as inhibition of luciferase transactivation by measuring BRE-reporter activity preincubated for 30 mins followed by BMP2 stimulation and measured after 6 hrs by Bright-GLO mediated luciferase assay; format: cell-based; conditions: HEK-293T
In short: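 293T cells stably carrying a BMP-responsive-element luciferase reporter, 2 × 10^4 per well, attached overnight in phenol-red-free DMEM with 2 mM glycine and 2% heat-inactivated FBS. Pretreated 30 min with inhibitor, then 5 ng/mL BMP2 for 6 h. Bright-Glo luminescence read; IC50 by nonlinear regression.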

TGF-beta receptor type-2 = TGF-beta receptor type-2 (Homo sapiens, UniProt P37173); assay: Inhibition of TGFBR2 (unknown origin) by LanthaScreen TR-FRET assay; in short: as §4
[11] = biological target: Receptor-interacting serine/threonine-protein kinase 2 (Homo sapiens, UniProt O43353); assay: Inhibition of RIPK2 (unknown origin) incubated for 30 mins in presence of [gamma33P]ATP by microplate reader analysis
Activin receptor type-2B = Activin receptor type-2B (Homo sapiens, UniProt Q13705); assay: Inhibition of ACVR2B (unknown origin) by LanthaScreen TR-FRET assay; in short: as §4
[12] = biological target: T2, Bone morphogenetic protein receptor type-2 (Homo sapiens) (UniProt Q13873); assay: as §1; in short: as §2
T2 sequence (whole entry): T1 sequence (Q13873 whole entry)

[13] = liver microsomes, read-out: CLH

Sequence of TGF-beta receptor type-2 (P37173 whole entry): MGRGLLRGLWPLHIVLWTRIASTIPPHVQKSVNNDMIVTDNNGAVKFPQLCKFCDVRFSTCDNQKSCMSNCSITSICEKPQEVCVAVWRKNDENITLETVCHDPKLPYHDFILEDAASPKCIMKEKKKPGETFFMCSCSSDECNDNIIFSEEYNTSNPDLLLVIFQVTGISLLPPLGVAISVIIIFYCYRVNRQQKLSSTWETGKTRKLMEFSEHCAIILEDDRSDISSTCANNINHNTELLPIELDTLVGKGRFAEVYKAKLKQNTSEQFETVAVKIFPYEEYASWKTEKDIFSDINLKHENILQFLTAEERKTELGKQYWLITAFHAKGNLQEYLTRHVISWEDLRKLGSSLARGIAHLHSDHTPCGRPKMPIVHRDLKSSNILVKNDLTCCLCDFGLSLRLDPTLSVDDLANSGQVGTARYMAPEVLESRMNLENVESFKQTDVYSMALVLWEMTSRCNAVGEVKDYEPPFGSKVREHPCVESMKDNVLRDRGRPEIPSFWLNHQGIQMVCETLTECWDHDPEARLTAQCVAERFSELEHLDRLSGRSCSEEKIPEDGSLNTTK
Sequence of Activin receptor type-2A (P27037 whole entry): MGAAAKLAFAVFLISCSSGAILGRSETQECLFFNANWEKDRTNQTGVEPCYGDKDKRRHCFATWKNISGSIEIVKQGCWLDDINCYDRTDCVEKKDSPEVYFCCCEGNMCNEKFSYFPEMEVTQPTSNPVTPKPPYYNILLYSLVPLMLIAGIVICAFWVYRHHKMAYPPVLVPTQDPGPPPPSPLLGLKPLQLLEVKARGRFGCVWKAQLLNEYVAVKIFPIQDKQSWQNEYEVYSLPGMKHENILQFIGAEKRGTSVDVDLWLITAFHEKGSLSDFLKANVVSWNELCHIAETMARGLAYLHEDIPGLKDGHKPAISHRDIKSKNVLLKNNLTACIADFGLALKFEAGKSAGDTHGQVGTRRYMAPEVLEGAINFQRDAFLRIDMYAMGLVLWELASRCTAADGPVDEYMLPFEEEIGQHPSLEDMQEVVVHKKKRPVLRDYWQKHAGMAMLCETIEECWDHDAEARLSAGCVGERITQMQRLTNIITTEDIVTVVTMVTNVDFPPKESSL
Sequence of Activin receptor type-2B (Q13705 whole entry): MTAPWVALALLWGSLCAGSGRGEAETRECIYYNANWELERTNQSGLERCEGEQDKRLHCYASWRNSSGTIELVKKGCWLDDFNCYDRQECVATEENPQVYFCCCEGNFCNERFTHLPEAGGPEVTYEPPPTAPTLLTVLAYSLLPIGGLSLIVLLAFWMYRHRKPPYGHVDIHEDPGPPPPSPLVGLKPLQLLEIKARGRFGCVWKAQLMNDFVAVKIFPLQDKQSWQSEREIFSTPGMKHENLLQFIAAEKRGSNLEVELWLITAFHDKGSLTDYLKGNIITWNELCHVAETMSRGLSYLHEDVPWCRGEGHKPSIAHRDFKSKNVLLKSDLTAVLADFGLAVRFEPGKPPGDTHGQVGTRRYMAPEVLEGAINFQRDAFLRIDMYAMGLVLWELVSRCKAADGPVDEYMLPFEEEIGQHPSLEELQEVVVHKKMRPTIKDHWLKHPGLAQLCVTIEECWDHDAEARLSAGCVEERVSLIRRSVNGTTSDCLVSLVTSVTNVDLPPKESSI
Sequence of Receptor-interacting serine/threonine-protein kinase 2 (O43353 whole entry): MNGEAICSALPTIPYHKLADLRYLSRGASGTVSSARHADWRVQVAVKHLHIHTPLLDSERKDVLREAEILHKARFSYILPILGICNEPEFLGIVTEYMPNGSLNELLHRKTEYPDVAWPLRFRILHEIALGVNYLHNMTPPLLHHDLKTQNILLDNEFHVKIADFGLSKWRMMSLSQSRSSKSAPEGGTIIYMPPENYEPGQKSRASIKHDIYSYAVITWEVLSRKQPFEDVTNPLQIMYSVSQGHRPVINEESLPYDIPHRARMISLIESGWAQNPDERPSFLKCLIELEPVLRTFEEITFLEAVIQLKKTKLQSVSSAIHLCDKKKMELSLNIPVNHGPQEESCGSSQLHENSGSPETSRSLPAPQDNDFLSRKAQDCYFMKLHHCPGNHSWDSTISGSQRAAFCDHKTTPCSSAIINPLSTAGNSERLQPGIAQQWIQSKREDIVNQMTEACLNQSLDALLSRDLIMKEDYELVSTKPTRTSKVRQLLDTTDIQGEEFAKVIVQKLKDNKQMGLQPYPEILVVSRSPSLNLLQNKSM

SMILES: Cc1sc2c(c1C)C(c1ccc(Cl)cc1)=N[C@@H](CC(=O)OC(C)(C)C)c1nnc(C)n1-2
- t1/2 [1]: 14 min

SMILES: COc1cnc(Nc2cccc(S(N)(=O)=O)c2)nc1N1CC2CCC(C1)N2c1ccccc1
- Ki [2]: 220 nM

SMILES: COc1cnc(Nc2cccc(S(N)(=O)=O)c2)nc1N1CCN(c2ccccc2)CC1C (stereo not drawn)
- microsomal intrinsic clearance [3]: 18 µL/min/mg
- microsomal intrinsic clearance [4]: 233 µL/min/mg
- t1/2 [1]: 79 min
- Ki [2]: 88 nM
- t1/2 [5]: 6 min

SMILES: Cc1nnc2n1-c1ccc(Cl)cc1C(c1ccccc1)=NC2 [ALPRAZOLAM]
- microsomal CLint at 2 µM [4, 13]: 5 µL/min/mg
- t1/2 [1]: 620 min
- t1/2 [5]: 258 min

SMILES: c1ccc2c(-c3cnn4cc(-c5ccc(N6CCNCC6)cc5)cnc34)ccnc2c1
- inhibition (HUVEC [6]): Active
- IC50 (Activin receptor type-2A): 9.3 nM
- inhibition (HEK293T [7]): Active
- inhibition (HUVEC [8]): Active
- inhibition (HEK293T [9]): Active
- IC50 [10]: 82 nM
- IC50 (TGF-beta receptor type-2): 4.2 nM
- IC50 [11]: 25 nM
- IC50 (Activin receptor type-2B): 9.3 nM

SMILES: NS(=O)(=O)c1cccc(Nc2ncc(C(F)(F)F)c(N3CCN(c4ccccc4)C(=O)C3)n2)c1
- inhibition [12]: inactive

SMILES: CCOc1cnc(Nc2cccc(S(N)(=O)=O)c2)nc1N1CCN(c2ccccc2)C(=O)C1
- microsomal intrinsic clearance [3]: 19 µL/min/mg
- microsomal intrinsic clearance [4]: 79 µL/min/mg
- t1/2 [1]: 73 min
- Ki [2]: 5 nM
- t1/2 [5]: 18 min

SMILES: CNC(=O)[C@@H]1CC[C@@H](n2c(-c3cc(Cl)cc(Cl)c3)nc3ccc(C(=O)NCc4cccc(C(N)=O)c4)cc32)C1
- Ki [2]: > 1000 nM

SMILES: NS(=O)(=O)c1cccc(Nc2ncc(OC(F)F)c(N3CCN(c4ccccc4)C(=O)C3)n2)c1
- Ki [2]: > 200 nM

SMILES: CC(C)Oc1cnc(Nc2cccc(S(N)(=O)=O)c2)nc1N1CCN(c2ccccc2)C(=O)C1
- Ki [2]: > 200 nM

SMILES: COc1cnc(Nc2cccc(S(N)(=O)=O)c2)nc1N1CCN(c2ccccc2)CC1
- inhibition (HUVEC [6]): Active
- microsomal intrinsic clearance [3]: 18 µL/min/mg
- microsomal intrinsic clearance [4]: 120 µL/min/mg
- inhibition (HEK293T [7]): Active
- inhibition (HUVEC [8]): Active
- inhibition (HEK293T [9]): Active
- IC50 [10]: 8720 nM
- t1/2 [1]: 77 min
- Ki [2]: 40 nM
- t1/2 [5]: 12 min

SMILES: COc1cnc(Nc2cccc(S(N)(=O)=O)c2)nc1N1CCN(c2ccccc2)CC1C(F)(F)F (stereo not drawn)
- Ki [2]: 430 nM

SMILES: NS(=O)(=O)c1cccc(Nc2ncc(F)c(N3CCN(c4ccccc4)C(=O)C3)n2)c1
- Ki [2]: 236 nM

SMILES: COc1cnc(Nc2cccc(S(N)(=O)=O)c2)nc1N1CC2CCC1CN2c1ccccc1 (stereo not drawn)
- Ki [2]: 310 nM

SMILES: COc1cnc(Nc2cccc(S(N)(=O)=O)c2)nc1N1CC2CC1CN2c1ccccc1 (stereo not drawn)
- Ki [2]: 930 nM

SMILES: Cn1c(-c2ccc3cnccc3c2)nc2ccc(C(=O)NCc3cccc(C(N)=O)c3)cc21
- microsomal intrinsic clearance [3]: 20 µL/min/mg
- microsomal intrinsic clearance [4]: 99 µL/min/mg
- IC50 [10]: 29800 nM
- t1/2 [1]: 69 min
- Ki [2]: 22 nM
- t1/2 [5]: 14 min

SMILES: COc1cnc(Nc2cccc(S(N)(=O)=O)c2)nc1N1CCN(c2ccccn2)CC1
- microsomal intrinsic clearance at 2 µM [3, 13]: 32 µL/min/mg
- microsomal intrinsic clearance at 2 µM [4, 13]: 159 µL/min/mg
- half-life at 2 µM ([1]; liver microsomes): 43 min
- half-life at 2 µM ([5]; liver microsomes): 9 min

SMILES: COc1cnc(Nc2cccc(S(N)(=O)=O)c2)nc1N1CCN(c2ccccc2)C(C)C1 (stereo not drawn)
- microsomal intrinsic clearance [3]: 23 µL/min/mg
- microsomal intrinsic clearance [4]: 220 µL/min/mg
- t1/2 [1]: 60 min
- Ki [2]: 118 nM
- t1/2 [5]: 6 min

SMILES: CNC(=O)[C@@H]1CC[C@@H](n2c(-c3cccc(Cl)c3)nc3ccc(C(=O)NCc4cccc(C(N)=O)c4)cc32)C1
- Ki [2]: > 1000 nM

SMILES: CNC(=O)c1ccc2nc(-c3ccc4cnccc4c3)n([C@@H]3CC[C@@H](C(=O)NC)C3)c2c1
- Ki [2]: > 1000 nM

SMILES: COc1cnc(Nc2cccc(S(N)(=O)=O)c2)nc1N1CCNCC1
- Ki [2]: 250 nM

SMILES: COc1cnc(Nc2cccc(S(N)(=O)=O)c2)nc1N1CC(F)(c2ccccc2)C1
- microsomal intrinsic clearance [3]: 8 µL/min/mg
- microsomal intrinsic clearance [4]: 65 µL/min/mg
- t1/2 [1]: 170 min
- Ki [2]: 18 nM
- t1/2 [5]: 21 min

SMILES: COc1cnc(Nc2ccccc2)nc1N1CCN(c2ccccc2)CC1
- inhibition [12]: inactive

SMILES: CNC(=O)[C@@H]1CC[C@@H](n2c(-c3ccc4cnccc4c3)nc3ccc(C(=O)NCc4ccccc4)cc32)C1
- Ki [2]: 39 nM

SMILES: COc1cnc(Nc2cccc(S(N)(=O)=O)c2)nc1N1CCN(c2ccccc2)CC12CC2
- Ki [2]: 220 nM
